# Source: ChEMBL document CHEMBL3351671, “Synthesis and anticancer activity of (E)-2-benzothiazole hydrazones” (Eur J Med Chem, 2014)
# Assays:
# [1] = Cytotoxicity against human HL60 cells after 72 hrs by MTT assay; type: functional, cell-based; settings: HL-60, 72 h
# In short: (§1)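 Cells grown in DMEM with 10% fetal bovine serum, 2 mM glutamine, 100 U/mL penicillin and streptomycin at 37 °C under 5% CO₂. Compounds were dissolved in DMSO, diluted with water and incubated with cells for 72 h. Viability was read by MTT reduction to formazan. IC₅₀ with 95% confidence interval, triplicate experiments.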
# [2] = Hemolytic toxicity in mouse erythrocytes assessed as induction of cell membrane disruption incubated for 30 mins by hemoglobin release based spectrophotometry; set-up: species or system Erythrocyte
# In short: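 Erythrocytes were exposed to compounds (DMSO stock, water-diluted) for 30 min at room temperature, then centrifuged. Hemoglobin released into the supernatant was read at 540 nm. DMSO served as negative control and 1% Triton X-100 as positive control.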
# [3] = test system: MRC5; test: Cytotoxicity against human MRC5 cells after 72 hrs by MTT assay; type: cell-based; settings: mrc5, 72 h
# [4] = Cytotoxicity against human HCT8 cells after 72 hrs by MTT assay; type: functional, cell-based; settings: HCT-8, 72 h; in short: as §1
# [5] = test system: MDA-MB-435; test: Cytotoxicity against human MDA-MB-435 cells after 72 hrs by MTT assay; type: functional, cell-based; settings: MDA-MB-435, 72 h
# In short: as §1, with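 “h. […]” for “h.”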
Compound,IC50 [1],EC50 at 30 min [2],Activity [3],IC50 [4],IC50 [5]
O=[N+]([O-])c1ccc(O)c(/C=N/Nc2nc3ccccc3s2)c1,1.65 µM,> 200 µg/mL,Non-toxic,13.5 µM,14 µM
Oc1ccc(/C=N/Nc2nc3ccccc3s2)cc1,4.6 µM,> 200 µg/mL,Non-toxic,> 18.6 µM,> 18.6 µM
Cc1ccc(/C=N/Nc2nc3ccccc3s2)c(C)c1,> 17.8 µM,> 200 µg/mL,–,> 17.8 µM,> 17.8 µM
Clc1ccc(/C=N/Nc2nc3ccccc3s2)c(Cl)c1,> 15.5 µM,> 200 µg/mL,–,> 15.5 µM,> 15.5 µM
Oc1ccc(/C=N/Nc2nc3ccccc3s2)c(O)c1,1.89 µM,> 200 µg/mL,Non-toxic,3.43 µM,14.4 µM
O=C(O)c1ccccc1/C=N/Nc1nc2ccccc2s1,> 16.8 µM,> 200 µg/mL,–,> 16.8 µM,> 16.8 µM
COc1cccc2c1C(=O)c1c(O)c3c(c(O)c1C2=O)C[C@@](O)(C(=O)CO)C[C@@H]3O[C@H]1C[C@H](N)[C@H](O)[C@H](C)O1 [DOXORUBICIN],–,> 200 µg/mL,–,–,–
Fc1ccc(/C=N/Nc2nc3ccccc3s2)c(F)c1,> 17.3 µM,> 200 µg/mL,–,> 17.3 µM,> 17.3 µM
CN(C)c1ccc(/C=N/Nc2nc3ccccc3s2)cc1,> 16.9 µM,> 200 µg/mL,–,> 16.9 µM,> 16.9 µM
C(=N\Nc1nc2ccccc2s1)/c1ccc(-c2ccccn2)cc1,11.5 µM,> 200 µg/mL,Non-toxic,> 15.1 µM,> 15.1 µM
COc1cc(/C=N/Nc2nc3ccccc3s2)ccc1O,> 16.7 µM,> 200 µg/mL,–,> 16.7 µM,> 16.7 µM
Oc1cccc(/C=N/Nc2nc3ccccc3s2)c1O,0.35 µM,> 200 µg/mL,Non-toxic,1.29 µM,> 17.5 µM
Clc1ccc(/C=N/Nc2nc3ccccc3s2)cc1,> 17.4 µM,> 200 µg/mL,–,> 17.4 µM,> 17.4 µM
Brc1ccc(/C=N/Nc2nc3ccccc3s2)cc1,> 15.1 µM,> 200 µg/mL,–,> 15.1 µM,> 15.1 µM
COc1ccc(/C=N/Nc2nc3ccccc3s2)c(OC)c1,> 16 µM,> 200 µg/mL,–,> 16 µM,> 16 µM
Oc1ccc(O)c(/C=N/Nc2nc3ccccc3s2)c1,0.59 µM,> 200 µg/mL,Non-toxic,11.2 µM,6.27 µM
C(=N\Nc1nc2ccccc2s1)/c1ccc2c(c1)OCO2,5.51 µM,> 200 µg/mL,Non-toxic,> 16.8 µM,> 16.8 µM
Oc1ccc(/C=N/Nc2nc3ccccc3s2)cc1O,13.6 µM,> 200 µg/mL,Non-toxic,> 17.5 µM,> 17.5 µM
